Data taken from ChEMBL document CHEMBL1145431, “Improved anti-osteoporosis potency and reduced endometrial membrane hyperplasia during hormone replacement therapy with estrogen-RGD peptide conjugates” (2007).
Where a SMILES comes first, the peptide text is derived from it. The star is where a group is joined. Succinyl(O17-estradiol) = C[C@]12CC[C@@H]3c4ccc(O)cc4CC[C@H]3[C@@H]1CC[C@@H]2OC(=O)CCC(=O)*

What was measured:
[1] = system: Mus musculus; test: Effect on liver weight in ovariectomized mouse at 0.110 mmol/kg, ip once daily for 4 weeks; type: functional
In short: (§1)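 Female Kuiming mice (7 weeks, 30.7 ± 3.1 g) ovariectomized, sham group abdominorotomy. From day 5, i.p. once daily for 4 weeks at 110.3 × 10-3 mmol/kg in 0.5% CMC. Left femur cleaned, length measured, defatted in chloroform-methanol (2:1, 2 × 3 h), dried 120 °C 6 h for dry weight, ashed 800 °C 8 h. Mineral content = ash/dry weight. Ash dissolved in 6 N HCl and diluted. Ca by o-methylphenolphthalein complexone, P by molybdenum blue. Lungs and livers weighed directly.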

[2] = system: Mus musculus; test: Effect on lenght of femur in mouse at 0.110 mmol/kg, po; type: functional
In short: (§2)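 Female Kuiming mice (7 weeks old, 30.7 ± 3.1 g) under abdominal OVX, sham group abdominorotomy only. From day 5 after surgery, dosed orally once daily for 4 weeks at 110.3 × 10-3 mmol/kg in 0.5% CMC (0.2 mL), vehicle group CMC alone. Blood drawn retro-orbitally, then left femur and organs removed under pentobarbital (40.0 mg/kg, i.p.).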

[3] = system: Mus musculus; test: Effect on phosphorus level in ovariectomized mouse at 0.1103 mmol/kg, ip once daily for 4 weeks; type: functional; in short: as §1
[4] = system: Mus musculus; test: Effect on dry weight of femurs in ovariectomized mouse at 0.1103 mmol/kg, ip once daily for 4 weeks; type: functional, Femur; in short: as §1
[5] = system: Mus musculus; test: Effect on dry weight of femurs in mouse at 0.1103 mmol/kg, po; type: functional, Femur; in short: as §2
[6] = system: Mus musculus; test: Effect on spleen weight in mouse at 0.1103 mmol/kg, po; type: functional; in short: as §2
[7] = system: Mus musculus; test: Effect on liver weight in mouse at 0.1103 mmol/kg, po; type: functional; in short: as §2
[8] = system: Mus musculus; test: Effect on uterus weight in ovariectomized mouse at 0.1103 mmol/kg, ip once daily for 4 weeks; type: functional
In short: (§3)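 Female Kuiming mice (7 weeks old, 30.7 ± 3.1 g), abdominal OVX under pentobarbital (40.0 mg/kg i.p.). From day 5 after surgery, i.p. injection once daily for 4 weeks, compound in aqueous 0.5% CMC prepared just before use. The day after the last dose, mice were anesthetized and killed, and lungs, livers, spleens and uteri were removed and weighed directly. n = 12, ANOVA, p < 0.05.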

[9] = system: Mus musculus; test: Effect on phosphorus level in mouse at 0.110 mmol/kg, po; type: functional; in short: as §2
[10] = system: Mus musculus; test: Effect on serum ALP level in mouse at 0.1103 mmol/kg, po; type: functional
In short: (§4)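 Oral OVX Kuiming mouse model, dosed daily for 4 weeks at 110.3 × 10-3 mmol/kg in 0.5% CMC. Retro-orbital blood stood 30 min at room temperature and was spun at 3000 g for 20 min. Serum kept at -20 °C. Calcium read by o-methylphenolphthalein complexone, phosphorus by molybdenum blue, ALP by activity on disodium phenylphosphate substrate.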

[11] = system: Mus musculus; test: Effect on calcium level in mouse at 0.1103 mmol/kg, po; type: functional; in short: as §2
[12] = system: Mus musculus; test: Effect on lung weight in mouse at 0.1103 mmol/kg, po; type: functional; in short: as §2
[13] = system: Mus musculus; test: Effect on spleen weight in ovariectomized mouse at 0.1103 mmol/kg, ip once daily for 4 weeks; type: functional; in short: as §3
[14] = system: Mus musculus; test: Effect on serum ALP lavel in ovariectomized mouse at 0.1103 mmol/kg, ip once daily for 4 weeks; type: functional
In short: (§5)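 OVX Kuiming mice dosed i.p. daily for 4 weeks in 0.5% CMC. Blood taken retro-orbitally on the day after the last dose, stood 30 min, spun at 3000 g for 20 min, serum stored at -20 °C. Calcium by o-methylphenolphthalein complexone, phosphorus by molybdenum blue, ALP by activity with disodium phenylphosphate substrate.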

[15] = system: Mus musculus; test: Effect on femur length in ovariectomized mouse at 0.1103 mmol/kg, ip once daily for 4 weeks; type: functional; in short: as §1
[16] = system: Mus musculus; test: Effect on mineral content in mouse at 0.1103 mmol/kg, po; type: functional; in short: as §2
[17] = system: Mus musculus; test: Effect on mineral content in ovariectomized mouse at 0.1103 mmol/kg, ip once daily for 4 weeks; type: functional; in short: as §1
[18] = system: Mus musculus; test: Effect on lung weight in ovariectomized mouse at 0.1103 mmol/kg, ip once daily for 4 weeks; type: functional; in short: as §1
[19] = system: Mus musculus; test: Effect on serum phosphorous Concentration in mouse at 0.110 mmol/kg, po; type: functional; in short: as §4
[20] = system: Mus musculus; test: Effect on uterus weight in mouse at 0.1103 mmol/kg, po; type: functional
[21] = system: Mus musculus; test: Effect on serum calcium level in mouse at 0.1103 mmol/kg, po; type: functional; in short: as §4
[22] = system: Mus musculus; test: Effect on serum phosphorus level in ovariectomized mouse at 0.1103 mmol/kg, ip once daily for 4 weeks; type: functional; in short: as §5
[23] = system: Mus musculus; test: Effect on serum calcium level in ovariectomized mouse at 0.1103 mmol/kg, ip once daily for 4 weeks; type: functional; in short: as §5
[24] = system: Mus musculus; test: Effect on femur ash weight in mouse at 0.1103 mmol/kg, po; type: functional; in short: as §2
[25] = system: Mus musculus; test: Effect on femur ash weight in ovariectomized mouse at 0.1103 mmol/kg, ip once daily for 4 weeks; type: functional; in short: as §1
[26] = system: Mus musculus; test: Effect on calcium level in ovariectomized mouse at 0.1103 mmol/kg, ip once daily for 4 weeks; type: functional; in short: as §1
[27] = system: Mus musculus; test: Increase in body weight in ovariectomized mouse at 0.1103 mmol/kg, ip once daily for 4 weeks; type: functional
In short: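 Female Kuiming mice (30.7 ± 3.1 g) underwent abdominal OVX; the sham group had abdominorotomy only. From day 5 after surgery, i.p. dosing once daily for 4 weeks at 110.3 × 10-3 mmol/kg in aqueous 0.5% CMC. Body weight was recorded on the day of the last administration.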

C[C@]12CC[C@@H]3c4ccc(O)cc4CC[C@H]3[C@@H]1CC[C@@H]2OC(=O)CCC(=O)N[C@@H](CCCNC(=N)N)C(=O)NCC(=O)N[C@@H](CC(=O)O)C(=O)N[C@@H](CO)C(=O)O ({Succinyl(O17-estradiol)}-RGDS-OH)
Activity [1]: 1.371 g | Activity [2]: 1.654 cm | Activity [3]: 24.92% | Activity [4]: 66.4 mg | Activity [5]: 68.8 mg | Activity [6]: 135 mg | Activity [7]: 1.331 g | Activity [8]: 55.5 mg | Activity [9]: 24.885% | Activity [10]: 35.4 U/L | Activity [11]: 51.201% | Activity [12]: 161 mg | Activity [13]: 130 mg | Activity [14]: 32.771 U/L | Activity [15]: 1.634 cm | Ratio [16]: 51.5% | Ratio [17]: 0.52 | Activity [18]: 151 mg | Activity [19]: 1.6 mmol/L | Activity [20]: 36.7 mg | Activity [21]: 2.04 mmol/L | Activity [22]: 1.602 mmol/L | Activity [23]: 2.002 mmol/L | Activity [24]: 29.3 mg | Activity [25]: 34.4 mg | Activity [26]: 51.312% | Activity [27]: 35.4 g

CC(C)[C@H](NC(=O)[C@H](CC(=O)O)NC(=O)CNC(=O)[C@H](CCCNC(=N)N)NC(=O)CCC(=O)O[C@H]1CC[C@H]2[C@@H]3CCc4cc(O)ccc4[C@H]3CC[C@]12C)C(=O)O ({Succinyl(O17-estradiol)}-RGDV-OH)
Activity [1]: 1.353 g | Activity [2]: 1.645 cm | Activity [3]: 24.867% | Activity [4]: 62.6 mg | Activity [5]: 68.2 mg | Activity [6]: 133 mg | Activity [7]: 1.34 g | Activity [8]: 69.4 mg | Activity [9]: 24.879% | Activity [10]: 33.411 U/L | Activity [11]: 52.003% | Activity [12]: 167 mg | Activity [13]: 143 mg | Activity [14]: 31.057 U/L | Activity [15]: 1.655 cm | Ratio [16]: 52.5% | Ratio [17]: 0.625 | Activity [18]: 167 mg | Activity [19]: 1.61 mmol/L | Activity [20]: 50.7 mg | Activity [21]: 2.03 mmol/L | Activity [22]: 1.605 mmol/L | Activity [23]: 2.005 mmol/L | Activity [24]: 33 mg | Activity [25]: 35.8 mg | Activity [26]: 53.078% | Activity [27]: 34.5 g
